Reference: ChEMBL document CHEMBL5344428, “Discovery, Crystallographic Studies, and Mechanistic Investigations of Novel Phenylalanine Derivatives Bearing a Quinazolin-4-one Scaffold as Potent HIV Capsid Modulators” (J Med Chem, 2023)

Tests used:
[1] = Selectivity ratio of EC50 for antiviral activity against HIV1 IIIB infected in human MT4 cells to EC50 for antiviral activity against HIV2 ROD infected in human MT4 cells; type: toxicity, cell-based
Procedure, shortened: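 Ratio is EC50 against HIV-1 IIIB divided by EC50 against HIV-2 ROD. Both EC50 values come from MTT-read protection of infected MT-4 cells.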

[2] = Selectivity index, ratio of CC50 for cytotoxicity against human MT4 cells to EC50 for antiviral activity against HIV2 ROD infected in human MT4 cells; type: toxicity, cell-based; conditions: read-out: Ratio CC50/EC50
Procedure, shortened: (§1)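 SI is CC50 divided by EC50. CC50 comes from MTT viability of uninfected MT-4 cells. EC50 comes from MTT-read protection of MT-4 cells infected with HIV-1 IIIB or HIV-2 ROD. Each value was run in at least triplicate.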

[3] = Selectivity index, ratio of CC50 for cytotoxicity against human MT4 cells to EC50 for antiviral activity against HIV1 IIIB infected in human MT4 cells; type: toxicity, cell-based; conditions: read-out: Ratio CC50/EC50; procedure, shortened: as §1
[4] = tested on: Human immunodeficiency virus 1; test: Antiviral activity against HIV-1 IIIB infected in human MT4 cells assessed as protection against virus induced cytopathic effect; type: functional, organism-based; conditions: Human immunodeficiency virus 1, IIIB
Procedure, shortened: (§2)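 MT-4 cells were infected with HIV-1 IIIB or HIV-2 ROD, and cell viability was read by MTT. […] Each value was run in at least triplicate and averaged from at least three independent experiments.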

[5] = tested on: Human immunodeficiency virus 2; test: Antiviral activity against HIV-2 ROD infected in human MT4 cells assessed as protection against virus induced cytopathic effect; type: functional, organism-based; conditions: Human immunodeficiency virus 2, ROD; procedure, shortened: as §2
[6] = Cytotoxicity against human MT4 cells assessed as reduction in cell viability; type: toxicity, cell-based
Procedure, shortened: (§3)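 Uninfected MT-4 cells were exposed to compound, and viability was read by the MTT method. […] Each value was run in at least triplicate and averaged from at least three independent experiments.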

[7] = Cytotoxicity against human MT4 cells assessed as reduction in cell viability incubated for 5 days by MTT assay; type: toxicity, cell-based; conditions: MT4 cells, time 5 day; procedure, shortened: as §3
[8] = tested on: Human immunodeficiency virus 1; test: Antiviral activity against HIV1 IIIB infected in human MT4 cells assessed as reduction in virus induced cytopathic effect measured after 5 days by MTT assay; type: functional, organism-based; conditions: Human immunodeficiency virus 1, IIIB, MT4, 120 h; procedure, shortened: as §2
[9] = tested on: Human immunodeficiency virus 2; test: Antiviral activity against HIV2 ROD infected in human MT4 cells assessed as reduction in virus induced cytopathic effect measured after 5 days by MTT assay; type: functional, organism-based; conditions: Human immunodeficiency virus 2, ROD, MT4, 120 h; procedure, shortened: as §2

Row | Compound | Ratio EC50 [1] | selectivity ratio [2] | selectivity ratio [3] | EC50 [4] | EC50 [5] | CC50 [6] | CC50 at 120 h [7] | EC50 [8] | EC50 [9]
1 | COc1ccc(N(C)C(=O)[C@H](Cc2cc(F)cc(F)c2)NC(=O)CN2CCN(S(=O)(=O)c3ccccc3[N+](=O)[O-])CC2)cc1 | 2.39 | 79.7 | 33.4 | 2.84 µM | 1.19 µM | 94.9 µM | – | – | –
2 | COc1ccc(N(C)C(=O)[C@H](Cc2cc(F)cc(F)c2)NC(=O)CN2CCN(S(=O)(=O)c3ccc(N)cc3)CC2)cc1 | 2.4 | 2340 | 977 | 0.12 µM | 0.05 µM | 117 µM | – | – | –
3 | COc1ccc(N(C)C(=O)[C@H](Cc2cc(F)cc(F)c2)NC(=O)CN2CCN(S(=O)(=O)c3cccc(F)c3)CC2)cc1 | 2 | > 1690 | > 843 | 0.24 µM | 0.12 µM | > 202 µM | – | – | –
4 | COc1ccc(N(C)C(=O)[C@H](Cc2cc(F)cc(F)c2)NC(=O)CN2CCN(S(=O)(=O)c3ccccc3F)CC2)cc1 | 2 | 2010 | 1000 | 0.18 µM | 0.09 µM | 181 µM | – | – | –
5 | COc1ccc(N(C)C(=O)[C@H](Cc2cc(F)cc(F)c2)NC(=O)CN2CCN(S(=O)(=O)c3ccccc3)CC2)cc1 | 2 | 1140 | 570 | 0.2 µM | 0.1 µM | 114 µM | – | – | –
6 | COc1ccc(N(C)C(=O)[C@H](Cc2cc(F)cc(F)c2)NC(=O)CN2CCN(S(=O)(=O)c3cccc([N+](=O)[O-])c3)CC2)cc1 | 8.76 | 493 | 56.3 | 1.49 µM | 0.17 µM | 83.9 µM | – | – | –
7 | COc1ccc(N(C)C(=O)[C@H](Cc2cc(F)cc(F)c2)NC(=O)CN2CCN(S(=O)(=O)c3cccc(N)c3)CC2)cc1 | 1.45 | 987 | 679 | 0.16 µM | 0.11 µM | 109 µM | – | – | –
8 | COc1ccc(N(C)C(=O)[C@H](Cc2cc(F)cc(F)c2)NC(=O)CN2CCN(S(=O)(=O)c3ccc(F)cc3)CC2)cc1 | 2.19 | 53.3 | 24.3 | 0.79 µM | 0.36 µM | 19.2 µM | – | – | –
9 | COc1ccc(-n2c(S)nnc2[C@H](Cc2ccccc2)NC(=O)Cc2c(C)[nH]c3ccccc23)cc1 | 0.47 | 13 | 27 | – | – | – | 133 µM | 4.94 µM | 10.6 µM
10 | COc1ccc(N(C)C(=O)[C@H](Cc2ccccc2)NC(=O)Cn2ccc(NC(=O)c3ccccc3)cc2=O)cc1 | 3.46 | 17.8 | 5.15 | – | – | – | 86.5 µM | 16.8 µM | 4.86 µM
11 | Nc1ccc(S(=O)(=O)N2CCN(CC(=O)N[C@@H](Cc3ccccc3)c3nc4ccccc4c(=O)n3-c3ccc(S(=O)(=O)N4CCOCC4)cc3)CC2)cc1 | 1.5 | > 1560 | > 1040 | – | – | – | > 159 µM | 0.15 µM | 0.1 µM
12 | COc1ccc(N(C)C(=O)[C@H](Cc2cc(F)cc(F)c2)NC(=O)CN(Cc2ccc(F)cc2)C(=O)Cn2nc(C(F)(F)F)c3ccccc32)cc1 | 0.2 | 8 | 42 | – | – | – | 108 µM | 2.53 µM | 12.9 µM
13 | COc1ccc(-n2c(SCc3ccc(S(N)(=O)=O)cc3)nnc2[C@H](Cc2ccccc2)NC(=O)Cc2c(C)[nH]c3ccccc23)cc1 | 0.72 | > 55 | > 76 | – | – | – | > 187 µM | 2.47 µM | 3.42 µM
14 | COc1ccc(N(C)C(=O)[C@H](Cc2cc(F)cc(F)c2)NC(=O)CN2CCN(C(=O)c3ccc(NC(=O)C(F)(F)F)cc3)CC2=O)cc1 | 0.83 | 9.09 | 10.9 | – | – | – | 150 µM | 13.7 µM | 16.6 µM
15 | COc1ccc(N(C)C(=O)[C@H](Cc2ccccc2)NC(=O)CN2CCN(C(=O)Cc3c[nH]c4ccc(F)cc34)CC2=O)cc1 | 4.83 | 19.9 | 4.13 | – | – | – | 90.1 µM | 21.8 µM | 4.52 µM
16 | COC(=O)CSc1nnc([C@H](Cc2ccccc2)NC(=O)Cc2c(C)[nH]c3ccccc23)n1-c1ccc(OC)cc1 | 0.46 | 12 | 27 | – | – | – | 82.3 µM | 3.01 µM | 6.59 µM
17 | COc1ccc(-n2c(SCCS(C)(=O)=O)nnc2[C@H](Cc2ccccc2)NC(=O)Cc2c(C)[nH]c3ccccc23)cc1 | 0.24 | 10 | 42 | – | – | – | 162 µM | 3.87 µM | 16 µM
18 | COC(=O)CCSc1nnc([C@H](Cc2ccccc2)NC(=O)Cc2c(C)[nH]c3ccccc23)n1-c1ccc(OC)cc1 | 0.59 | > 11 | > 19 | – | – | – | > 214 µM | 11.4 µM | 19.2 µM
19 | COc1ccc(N(C)C(=O)[C@H](Cc2ccccc2)NC(=O)Cn2ccc(N)cc2=O)cc1 | 1.47 | 13.2 | 8.98 | – | – | – | 261 µM | 29.1 µM | 19.7 µM
20 | COc1ccc(N(C)C(=O)[C@H](Cc2cc(F)cc(F)c2)NC(=O)CN(Cc2ccccc2)C(=O)Cc2c(C)[nH]c3ccccc23)cc1 | 0.42 | 4 | 10 | – | – | – | 28.6 µM | 2.77 µM | 6.52 µM
21 | COc1ccc(-n2c(SCC(F)F)nnc2[C@H](Cc2ccccc2)NC(=O)Cc2c(C)[nH]c3ccccc23)cc1 | 0.35 | 3 | 10 | – | – | – | 24.4 µM | 2.54 µM | 7.33 µM
22 | COc1ccc(-n2c(SCCC3OCCCO3)nnc2[C@H](Cc2ccccc2)NC(=O)Cc2c(C)[nH]c3ccccc23)cc1 | 0.25 | 5 | 20 | – | – | – | 32.3 µM | 1.64 µM | 6.65 µM
23 | COc1ccc(N(C)C(=O)[C@H](Cc2ccccc2)NC(=O)CN2CCN(C(=O)Cc3c[nH]c4ccc(OC)cc34)CC2=O)cc1 | 0.86 | 6.15 | 7.15 | – | – | – | 104 µM | 14.6 µM | 16.9 µM
24 | COc1ccc(N(C)C(=O)[C@H](Cc2cc(F)cc(F)c2)NC(=O)CN(Cc2ccc(C#N)cc2)C(=O)Cc2ccc(B3OC(C)(C)C(C)(C)O3)cc2)cc1 | 1.09 | 3 | 3 | – | – | – | 52.4 µM | 17.7 µM | 16.2 µM
25 | COc1ccc(-n2c([C@H](Cc3cc(F)cc(F)c3)NC(=O)CN3CCN(S(=O)(=O)c4ccc([N+](=O)[O-])cc4)CC3)nc3cc(Cl)ccc3c2=O)cc1 | 1.48 | > 403 | > 278 | – | – | – | > 163 µM | 0.59 µM | 0.4 µM
26 | COc1ccc(-n2c([C@H](Cc3ccccc3)NC(=O)CN3CCN(S(=O)(=O)c4ccc(N)cc4)CC3)nc3cc(S(C)(=O)=O)ccc3c2=O)cc1 | 10.97 | > 481 | > 43.7 | – | – | – | > 168 µM | 3.84 µM | 0.35 µM
27 | COc1ccc(-n2c([C@H](Cc3ccccc3)NC(=O)CN3CCN(S(=O)(=O)c4ccc(N)cc4)CC3)nc3cc(Cl)ccc3c2=O)cc1 | 6.1 | > 1740 | > 291 | – | – | – | > 178 µM | 0.61 µM | 0.1 µM
28 | COc1ccc(N(C)C(=O)[C@H](Cc2cc(F)cc(F)c2)NC(=O)CN2CCN(C(=O)Cc3c(C)[nH]c4ccccc34)CC2=O)cc1 | 1.06 | 3.91 | 3.69 | – | – | – | 76.9 µM | 20.8 µM | 19.7 µM
29 | COc1ccc(-n2c(SCc3ncccn3)nnc2[C@H](Cc2ccccc2)NC(=O)Cc2c(C)[nH]c3ccccc23)cc1 | 0.24 | 14 | 58 | – | – | – | 106 µM | 1.81 µM | 7.43 µM
30 | COc1ccc(N(C)C(=O)[C@H](Cc2cc(F)cc(F)c2)NC(=O)CN(Cc2ccc(C#N)cc2)C(=O)Cc2c[nH]c3ccc(Br)cc23)cc1 | 0.36 | 6 | 16 | – | – | – | 87.6 µM | 5.61 µM | 15.7 µM
